Usually EC50 stands for the concentration needed to bring the measured effect to its halfway point. As a reminder, the logP is a log measure of how a compound divides between an organic and an aqueous phase. By logD is commonly meant lipophilicity at a set pH, counting ionised and neutral species. One may read the pKa as the pH at which an ionisable group is half protonated.

The source of these data is ChEMBL document CHEMBL3792346, “Thiazolino 2-Pyridone Amide Inhibitors of Chlamydia trachomatis Infectivity” (J Med Chem, 2016).

Data set [1] has as its system Chlamydia trachomatis. Put plainly: Antimicrobial activity against Chlamydia trachomatis serovar LGV-L2 infected in human HeLa cells assessed as concentration require to reduce relative inclusion forming units by 95% after 48 hrs. The class given is functional. In short, it runs like this:
(§1)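 HeLa cells infected with LGV-L2 at MOI 0.1-0.5; compounds added at 1 hpi, tested at 2.5 µM then 5 or 10 µM or 1, 0.5, 0.25, 0.1 µM; after ~48 h, osmotic lysis, SPG restored, 10-fold dilutions reinfect fresh HeLa; IFUs counted by automated imaging versus DMSO; Reinfect95 = lowest concentration consistently giving 95% IFU reduction; ≥2 experiments in triplicate.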

Data set [2] is described as follows: Cytotoxicity against human HeLa cells assessed as cell viability at 10 uM after 48 hrs by resazurin assay relative to control. The class given is cell-based. The following applies: read-out: Activity. The essentials:
(§2)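 Uninfected HeLa seeded in RPMI, next day switched to colorless DMEM with 10% FBS, 2 mM glutamine; compounds added in triplicate, 48 h at 37 °C; resazurin added, 3 h at 37 °C dark; fluorescence ex 535/em 595 nm; cell-free wells with compound check direct resazurin reduction; mean of three experiments in triplicate, SD over nine replicates.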
In general terms: Alamar Blue is a resazurin reagent that responds to reducing activity.

The test system of data set [3] is Chlamydia trachomatis. The data set can be described thus: Antimicrobial activity against Chlamydia trachomatis serovar LGV-L2 infected in human HeLa cells assessed as decrease in relative inclusion forming units measured 44 to 48 hrs post infection by DAPI staining-based assay. The class given is functional, organism-based. In short, it runs like this: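 HeLa229 cells infected with serovar LGV-L2 at MOI 0.3; compounds in DMSO added at 1 hpi as 8-step halving dilutions from 2 to 0.0156 µM; after 44-48 h, osmotic lysis with cold water, SPG restored, lysate 10-fold serially diluted onto fresh HeLa; after 44-48 h, methanol-fixed, anti-Chlamydia/FITC stained, IFUs counted by automated scanner relative to DMSO; EC50 by nonlinear regression, ≥3 independent experiments.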

The nature of data set [4]: Cytotoxicity against human HeLa cells assessed as cell viability at 25 uM after 48 hrs by resazurin assay relative to control. The class given is cell-based. The settings on record: read-out: Activity. In short, it runs like this:
as §2

In data set [5] the test system is Chlamydia trachomatis. Put plainly: Antimicrobial activity against Chlamydia trachomatis serovar D infected in human HeLa cells assessed as decrease in relative inclusion forming units measured 44 to 48 hrs post infection by DAPI staining-based assay. The class given is functional, organism-based.
Data set [6] deals with Chlamydia trachomatis. The data set can be described thus: Drug uptake in Chlamydia trachomatis serovar LGV-L2 inclusion infected in human HeLa cells at 1 uM after 48 hrs by laser confocal microscopy. The class given is ADME, organism-based. The essentials:
(§3)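 HeLa on coverslips infected with LGV-L2 at MOI 0.5 in HBSS; after 60 min, fresh medium with fluorescent compound or BODIPY control (1 µM) added, left to 48 hpi; PBS-washed, 4% paraformaldehyde fixed, Triton-permeabilized, BSA-blocked, anti-MOMP/rhodamine stained; confocal imaging, 60× oil, Z-stack projections; ≥2 independent experiments.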

For data set [7], the system named is Chlamydia trachomatis. Put plainly: Drug uptake in Chlamydia trachomatis serovar LGV-L2 inclusion infected in human HeLa cells at 1 uM coadministered with 8-Cyclopropyl-7-(naphthalen 1-ylmethyl)-5-oxo-N-(3-methylphenyl)-2,3-dihydro-5H-[1,3]thiazolo[3,2-a]pyridine-3-carboxamide after 48 hrs by laser confocal microscopy. The class given is ADME, organism-based. In short, it runs like this:
(§4)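 Infected HeLa (LGV-L2, MOI 0.5) given 1 µM fluorescent analogue alone or with equimolar competitor, added together directly after infection and kept to end; fixed, anti-MOMP stained, confocal imaged with identical settings; fluorescence per inclusion divided by inclusion area in >40 inclusions; two-tailed t-test; ≥2 independent experiments.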

The subject of data set [8] is Chlamydia trachomatis. The data set can be described thus: Antimicrobial activity against Chlamydia trachomatis serovar LGV-L2 infected in human HeLa cells at 2.5 uM after 48 hrs. The class given is functional. The essentials:
as §1

For data set [9], the system named is Chlamydia trachomatis. The data set can be described thus: Drug uptake in Chlamydia trachomatis serovar LGV-L2 inclusion infected in human HeLa cells at 1 uM coadministered with 6-Amino-8-cyclopropyl-7-(naphthalen-1-ylmethyl)-5-oxo-N-phenyl-2,3-dihydro-5H-[1,3]thiazolo[3,2-a]pyridine 3-carboxamide after 48 hrs by laser confocal microscopy. The class given is ADME, organism-based. The essentials: as §4

A short description of data set [10]: 1-octanol-potassium phosphate buffer partition co-efficient, log P of the compound incubated overnight by shake-flask method. The class given is physicochemical. The essentials: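 Miniaturized shake-flask: 1-octanol pre-saturated with 0.1 M potassium phosphate pH 7.4 and buffer pre-saturated with octanol mixed 1:3 and 1:6; compound added from 10 mM DMSO stock; rotated overnight at rt, centrifuged 3500 rpm 30 min; each phase diluted in 60% acetonitrile with warfarin internal standard, quantified by UHPLC-MS/MS against 1-1000 nM external curve; ketoconazole control.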

For data set [11], the system named is Chlamydia trachomatis. Put plainly: Antimicrobial activity against Chlamydia trachomatis serovar LGV-L2 infected in human HeLa cells at 10 uM measured 44 hrs post infection relative to control. The class given is functional.
In data set [12] the test system is Chlamydia trachomatis. Put plainly: Antimicrobial activity against Chlamydia trachomatis serovar LGV-L2 infected in human HeLa cells measured 44 to 48 hrs post infection by DAPI staining-based assay. The class given is functional, organism-based.
The subject of data set [13] is Chlamydia trachomatis. Put plainly: Antimicrobial activity against Chlamydia trachomatis serovar D infected in human HeLa cells at 10 uM measured 44 hrs post infection relative to control. The class given is functional.
Data set [14] deals with Chlamydia trachomatis. Put plainly: Antimicrobial activity against Chlamydia trachomatis serovar A infected in human HeLa cells at 10 uM measured 44 hrs post infection relative to control. The class given is functional.
The test system of the next data set is Escherichia coli. The data set can be described thus: Effect on growth of Escherichia coli MW100 at 50 uM incubated for 8 hrs measured every hour during incubation. The class given is organism-based. The settings on record: in vivo. In short, it runs like this:
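E. coli MW100 overnight LB cultures at 37 °C diluted to OD600 0.05 in LB with DMSO or 50 µM compound; grown 8 h with OD600 read hourly and visual inspection; triplicate.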

The nature of data set [15]: Effect on growth of Lactobacillus crispatus CCUG 27076A at 50 uM after 48 hrs. In short, it runs like this: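 L. crispatus CCUG 27076A in MRS broth at 37 °C, 5% CO2; overnight culture diluted 1:20 and grown 48 h with 50 µM compound or 1% DMSO.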
The subject of a further data set is Candida albicans. The data set can be described thus: Effect on growth of Candida albicans SC314 at 50 uM measured every 2 hrs by microscopy. The class given is organism-based. The following applies: in vivo. In short, it runs like this:
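C. albicans SC314 grown overnight at 30 °C, diluted to OD600 0.05, grown to OD600 0.2, then compound added at 10 and 50 µM and grown to saturation; sampled every 2 h for microscopic yeast:hyphal ratio.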

A short description of data set [16]: 1-octanol-potassium phosphate buffer distribution co-efficient, log D of the compound incubated overnight at pH 7.4 by shake-flask method.
Data set [17] can be described thus: Dissociation constant, pKa of the compound by UV-visible spectrophotometry. The class given is physicochemical. In short, it runs like this: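 Spectrophotometric titration: 2–5 µL of 10 mM DMSO stock in phosphate buffer with 20-50% (wt/wt) methanol cosolvent and ISA water; titrated pH 2-12 high to low under argon at 25 ± 1 °C, UV–vis spectra by D-PAS; electrode blank-calibrated pH 1.8-12.0 each run; precipitation monitored at 500 nm.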

For the next data set, the system named is HeLa. Put plainly: Drug uptake in human HeLa cells infected with Chlamydia trachomatis serovar LGV-L2 at 1 uM after 48 hrs by laser confocal microscopy. The class given is ADME, cell-based. In short, it runs like this:
as §3

SMILES strings stand for the structures. Some results are limits rather than exact numbers.

`Cc1cccc(NC(=O)C2CSc3c(C4CC4)c(Cc4cccc5ccccc45)cc(=O)n32)c1` (centres undefined): the Activity in the data set with Chlamydia trachomatis [1] was 1 µM. Further, the viability at 48 h, 10 µM in data set [2] was found to be 99%. Besides, in the data set on Chlamydia trachomatis [3], the EC50 worked out at 102 nM. For the same compound, the viability at 48 h, 25 µM in [4] worked out at 100%.
Consider `Cc1ccc(NC(=O)C2CSc3c(C4CC4)c(Cc4cccc(C)c4C)c(N)c(=O)n32)cc1` (centres undefined), for which the Activity with Chlamydia trachomatis [1] worked out at 1 µM. For the same compound, in data set [2], the viability at 48 h, 10 µM amounted to 101%. Further, the EC50 in the data set on Chlamydia trachomatis [3] turned out to be 281 nM; with Chlamydia trachomatis [5], 274 nM. Also, in data set [4], the viability at 48 h, 25 µM turned out to be 102%.
On the same counts, the results for `Cc1cccc(NC(=O)C2CSc3c(C4CC4)c(Cc4cccc5ccccc45)c(N)c(=O)n32)c1` (centres undefined) are 1 µM, 98%, 147 nM, 124 nM and 97%.
Turning to `Nc1c(Cc2cccc3ccccc23)c(C2CC2)c2n(c1=O)C(C(=O)Nc1ccncn1)CS2` (centres undefined), in the data set on Chlamydia trachomatis [1], the Activity was found to be 2.5 µM. Besides, in [2], the viability at 48 h, 10 µM stood at 99%. Also, the viability at 48 h, 25 µM in data set [4] was 88%.
For `CC1=CC(C)=[N+]2C1=C(CCc1cc(=O)n3c(c1C1CC1)SCC3C(=O)Nc1cccc(C)c1)c1c(C)cc(C)n1[B-]2(F)F` (centres undefined), the Drug uptake entry with Chlamydia trachomatis [6] is recorded as “Active”; in the data set with Chlamydia trachomatis [7], “Not Active”; with Chlamydia trachomatis [9], “Not Active”. The compound also showed an Activity in the data set with Chlamydia trachomatis [8] of more than 95%.
As for `Cc1ccc(NC(=O)C2CSc3c(C4CC4)c(Cc4cccc5ccccc45)c(N)c(=O)n32)cc1` (centres undefined), the Activity in the data set on Chlamydia trachomatis [1] amounted to 0.25 µM. The viability at 48 h, 10 µM in data set [2] came out at 98%. The figures for the EC50 with Chlamydia trachomatis [3] and in the data set with Chlamydia trachomatis [5] were 140 nM and 99 nM, respectively. Moreover, the viability at 48 h, 25 µM in [4] is 98%.
For the compound `Cc1ccc(NC(=O)C2CSc3c(C4CC4)c(Cc4ccc(Cl)cc4)c(N)c(=O)n32)cc1` (centres undefined), the Activity with Chlamydia trachomatis [1] is 2.5 µM. Moreover, the viability at 48 h, 10 µM in [2] came to 101%. For the same compound, the figures for the EC50 in the data set with Chlamydia trachomatis [3] and in the data set on Chlamydia trachomatis [5] were 266 nM and 270 nM, respectively. For the same compound, in data set [4], the viability at 48 h, 25 µM was 102%.
On to `O=C(Nc1ccccc1)c1csc2c(C3CC3)c(Cc3cccc4ccccc34)cc(=O)n12`, for which the Activity in the data set on Chlamydia trachomatis [1] stood at 2.5 µM. Also, the viability at 48 h, 10 µM in [2] was 87%. In addition, the EC50 in the data set with Chlamydia trachomatis [3] was 254 nM; in the data set on Chlamydia trachomatis [12] it was 1250 nM. In addition, in [4], the viability at 48 h, 25 µM worked out at 73%. Besides, in [10], the logP is 5. The “fold change (FC)” value in the data set on Chlamydia trachomatis [11], in the data set on Chlamydia trachomatis [13] and with Chlamydia trachomatis [14] was “>=10000” each time.
For the compound `Nc1c(Cc2cccc3ccccc23)c(C2CC2)c2n(c1=O)C(C(=O)Nc1ccccc1)CS2` (centres undefined), the Activity with Chlamydia trachomatis [1] is 0.25 µM; in the data set with Escherichia coli, “Non-toxic”; in [15], “Non-toxic”; in the data set on Candida albicans, “Non-toxic”. Besides, in [2], the viability at 48 h, 10 µM is 101%. Moreover, the EC50 with Chlamydia trachomatis [3] came to 59 nM; in the data set with Chlamydia trachomatis [5], 58 nM. The viability at 48 h, 25 µM in data set [4] was 98%. Moreover, in [16], the log distribution coefficient (logD) is 4.3. Also, the pKa in data set [17] is 2.4.
Take `CC1=CC(C)=[N+]2C1=C(C)c1c(C)cc(C)n1[B-]2(F)F`: the Drug uptake result with Chlamydia trachomatis [6] and in the data set on HeLa was “Not Active” throughout.
On to `O=C(Nc1ccccc1)C1CSc2c(C3CC3)c(Cc3cccc4ccccc34)cc(=O)n21` (racemic), for which the Activity with Chlamydia trachomatis [1] was 2.5 µM. In [2], the viability at 48 h, 10 µM stood at 100%.
